Active and inactive are the calls of the source. The calls are words filed in the database; no cut-off is given here.

Assay [1] in a line: Inhibition of tubulin assembly at 13 uM.
The test system of assay [2] is HCT-116. Put plainly: Cytotoxicity against human HCT116 cells. The format is functional, cell-based. Summed up:
(§1)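 Growth inhibition assay; IC50 taken as the sample concentration producing 50% reduction in cell growth, each drug concentration tested in triplicate.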

The nature of assay [3]: Inhibition of tubulin assembly at 130 uM.
The nature of assay [4]: Inhibition of tubulin assembly.
For assay [5], the system named is HCT-116. Put plainly: Induction of apoptosis in human HCT116 cells after 24 hrs by caspase activation assay. The format is functional, cell-based. Summed up: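 Cells treated with 10, 50 and 100 nM for 24 h; caspase 3 and 7 activities measured by standard caspase cleavage assay.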
The test system of assay [6] is K562. Put plainly: Cytotoxicity against human K562 cells. The format is functional, cell-based.
In assay [7] the test system is HUVEC. The experiment in a line: Cytotoxicity against HUVEC. Conditions: Homo sapiens. It counts as cell-based. Summed up:
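HUVEC proliferation measured after 72 h incubation; IC50 derived for growth inhibition.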

Assay [8] can be described thus: Cytotoxicity against human H1299 cells. It counts as functional, cell-based. To be noted: NCI-H1299. Summed up:
as §1

Assay [9] is described as follows: Cell cycle arrest in human H1299 cells assessed as accumulation at G2/M phase at 10 nM after 24 hrs by flow cytometry. It counts as functional, cell-based. Conditions: NCI-H1299. In short, it runs like this:
(§2)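 Flow cytometry of cellular DNA content after 24 h exposure to 10, 20 or 50 nM; percentage of cells in G2/M phase reported, DMSO vehicle control; data representative of three independent experiments.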

Assay [10] can be described thus: Cell cycle arrest in human H1299 cells assessed as accumulation at G2/M phase at 50 nM after 24 hrs by flow cytometry. It counts as functional, cell-based. To be noted: NCI-H1299. Summed up:
as §2
(A flow cytometer gives signals particle by particle.)

Assay [11] relates to HCT-116. Put plainly: Cell cycle arrest in human HCT116 cells assessed as accumulation at G2/M phase at 10 nM after 24 hrs by flow cytometry. The format is functional. Summed up: as §2
For assay [12], the system named is MDA-MB-231. The experiment in a line: Cytotoxicity against human MDA-MB-231 cells. It counts as functional, cell-based.
The test system of assay [13] is HUVEC. Put plainly: Disruption of integrity of newly formed blood vessels of HUVEC at 100 nM after 3 hrs by tube formation assay. The format is functional, cell-based. To be noted: Homo sapiens, Blood vessel. Summed up:
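HUVEC seeded on Matrigel; 24 h later, compound (100 nM) or vehicle added to formed cords; images taken 3 h after addition to assess network integrity.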

The nature of assay [14]: Cell cycle arrest in human H1299 cells assessed as accumulation at G2/M phase at 20 nM after 24 hrs by flow cytometry. It counts as functional, cell-based. Conditions: NCI-H1299. In short, it runs like this:
as §2

The test system of assay [15] is HCT-116. The experiment in a line: Cell cycle arrest in human HCT116 cells assessed as accumulation at G2/M phase at 20 nM after 24 hrs by flow cytometry. It counts as functional. In short, it runs like this: as §2
Assay [16] has as its system HCT-116. Put plainly: Cell cycle arrest in human HCT116 cells assessed as accumulation at G2/M phase at 50 nM after 24 hrs by flow cytometry. The format is functional. In short, it runs like this: as §2

The inhibition is the change of the read-out against control, counted positive when it falls. Read a high inhibition as a strong effect. The term IC50 denotes the point on the concentration scale where inhibition reaches its midpoint. Lower therefore signals greater potency. For the compound `COc1cc(C(=O)C(=O)c2ccccc2)cc(OC)c1OC`, the inhibition in assay [1] was determined as 34%; in [3] it was 79%. This compound had an IC50 in assay [2] of 3000 nM.

In the case of `COc1ccc(C(=O)C(=O)c2cc(OC)c(OC)c(OC)c2)cc1NC(C)=O`, the inhibition in assay [1] and in assay [3] was 45% in each case. For the same compound, the IC50 in [2] worked out at 350 nM.

On to `COc1ccc(C(=O)C(=O)c2cc(OC)c(OC)c(OC)c2)cc1F`, for which the inhibition in assay [1] was 47%; in assay [3] it was 73%. For the same compound, it took 700 nM to reach half-maximal inhibition in assay [2] (IC50).

`COc1cc(C(=O)C(=O)c2ccccn2)cc(OC)c1OC`: the result in assay [2] was inactive. Moreover, the inhibition in assay [3] turned out to be 23%.

Take `COc1ccc(C(=O)C(=O)c2cc(OC)c(OC)c(OC)c2)cc1OC`: the IC50 in assay [4] came to 63000 nM; in assay [2] it was 300 nM. Besides, the values for the inhibition in assay [1] and in [3] were 52% and 85%, respectively.

As to `COc1ccc(C(=O)C(=O)c2cc(OC)c(OC)c(OC)c2)cc1N`, the result in [5] and in assay [13] was Active. In addition, the IC50 in assay [4] came out at 5000 nM; in [6], 20 nM; in [7] it was 40 nM; in assay [8], 50 nM; in assay [12] it was 30 nM; in [2] it was 38 nM. In addition, the inhibition in assay [1] came out at 82%; in assay [3], 88%. Moreover, the Activity in [9] was 11.7%; in assay [10] it was 16.5%; in assay [11] it was 13%; in assay [14] it was 12.2%; in assay [15], 15.9%; in [16] it was 28%.

As to `COc1ccc(/C=C\c2cc(OC)c(OC)c(OC)c2)cc1O` [COMBRETASTATIN A4], the IC50 in assay [7] amounted to 2.5 nM; in assay [8] it was 5 nM; in [2], 1.8 nM. For the same compound, the inhibition in [1] came to 77%; in [3], 88%.

For `COc1ccc(C(=O)C(=O)c2cc(OC)c(OC)c(OC)c2)cc1OC(C)=O`, the IC50 in assay [6] came out at 25 nM; in [8], 30 nM; in assay [12] it was 40 nM; in assay [2], 40 nM. The inhibition in [3] worked out at 14%.

Take `COc1cc(C(=O)C(=O)c2ccc(C#N)cc2)cc(OC)c1OC`: in assay [2], the result was inactive. Moreover, in assay [3], the inhibition is 28%.

On to `COc1cc(C(=O)C(=O)c2cccc(O)c2)cc(OC)c1OC`, for which the inhibition in assay [1] was 42%; in assay [3], 69%. The compound also had an IC50 in assay [2] of 2000 nM.

For the compound `COc1cc(C(=O)C(=O)c2ccccc2C#N)cc(OC)c1OC`, the inhibition in assay [1] amounted to 12%; in [3], 0%. Moreover, in assay [2], the result was inactive.

For the compound `COc1cc(C(=O)C(=O)c2cnc3ccccc3c2)cc(OC)c1OC`, the inhibition in assay [1] was 35%; in [3], 58%. Moreover, in assay [2], the outcome was inactive.

As for `COc1ccc(C(=O)C(=O)c2cc(OC)c(OC)c(OC)c2)cc1O`, the outcome in assay [5] was Active. Further, the IC50 in assay [4] was 1500 nM; in assay [6], 25 nM; in assay [7], 35 nM; in assay [8], 30 nM; in assay [12], 40 nM; in [2] it was 35 nM. In addition, the inhibition in [1] turned out to be 65%; in [3], 73%. Besides, the Activity in assay [9] worked out at 11.4%; in assay [10], 27.7%; in assay [11], 11%; in [14], 15%; in assay [15] it was 18.5%; in [16], 22.8%.

Consider `COc1ccc(C(=O)C(=O)c2cc(OC)c(OC)c(OC)c2)cc1`, for which the IC50 in assay [4] was 21000 nM; in [2], 300 nM. In addition, the inhibition in assay [1] stood at 58%; in [3], 89%.

Turning to `COc1cc(C(=O)C(=O)c2ccc3ccccc3c2)cc(OC)c1OC`, the inhibition amounted to 23% in [1] and 80% in assay [3]. Inhibition in [2] was half-maximal at 3000 nM (IC50).

The values above are taken from ChEMBL document CHEMBL1143096, “Synthesis and antitumor activity of benzils related to combretastatin A-4” (Bioorg Med Chem Lett, 2008).
